Results as given in ChEMBL document CHEMBL1123822, “Lysosomotropic agents. 7. Broad-spectrum antifungal activity of lysosomotropic detergents” (1987).
Converted amounts (≈) assume the structure as drawn.

Assays:
Assay type in all cases: functional
[1] = system: Candida albicans; experiment: The compound was tested for antifungal activity against Candida stellatoidea MY1017 using agar dilution assay
Method in brief: (§1)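 Standardized agar dilution on Kimmig agar with 5% glycerol. Detergents solubilized in 10% Me2SO; desoxycholate-stabilized amphotericin B diluted and titrated in sterile distilled water. Twofold dilutions in sterile distilled water gave final agar concentrations of 128 to 0.06 μg/mL. Error limit ±1 dilution stage.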

[2] = system: Saccharomyces cerevisiae; experiment: The compound was evaluated for mean zone diameter (inhibition) against yeast at the concentration of 250 ug/mL
Method in brief: (§2)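 Filter-paper disk diffusion (6.2 mm disks) with drug in methanol at the stated level, 25 μL per disk. Disks were air-dried at room temperature, laid on seeded agar, rewet with 25 μL 10% aqueous Me₂SO and incubated overnight. Media were unbuffered, pH ca. 4.5–5.6. The panel was 21 yeasts and 21 filamentous fungi. Zones of 0 mm were excluded from means.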

[3] = system: Fungi; experiment: The compound was evaluated for mean zone diameter (inhibition) against yeast at the concentration of 1000 ug/mL
Method in brief: (§3)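 Disk diffusion: drug in methanol spotted on 6.2 mm paper disks (25 μL/disk), dried at room temperature, laid on seeded agar, rewet with 25 μL 10% aqueous Me₂SO; zones read after overnight incubation. Unbuffered acidic media (pH ca. 4.5–5.6). Panel of 21 yeasts and 21 filamentous fungi; zones of 0 mm excluded from means.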

[4] = system: Candida albicans; experiment: The compound was tested for antifungal activity against Candida albicans MY0992 using agar dilution assay
Method in brief: (§4)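 Standardized agar dilution in Kimmig agar with 5% glycerol. Lysosomotropic detergents solubilized in 10% Me₂SO. Twofold serial dilutions in sterile distilled water gave final agar concentrations of 128 to 0.06 μg/mL. Stated error ±1 dilution stage.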

[5] = system: Candida tropicalis; experiment: The compound was tested for antifungal activity against Candida tropicalis MY1011 using agar dilution assay; method in brief: as §1
[6] = system: Cryptococcus neoformans; experiment: The compound was tested for antifungal activity against Cryptococcus neoformans MY1146 using agar dilution assay; method in brief: as §1
[7] = system: Candida albicans; experiment: The compound was tested for antifungal activity against Candida albicans MY1013 using agar dilution assay; method in brief: as §4
[8] = system: Cryptococcus neoformans; experiment: The compound was tested for antifungal activity against Cryptococcus neoformans MY1051 using agar dilution assay; method in brief: as §1
[9] = system: Pichia kudriavzevii; experiment: The compound was tested for antifungal activity against Candida krusei MY1020 using agar dilution assay; method in brief: as §4
[10] = system: Nakaseomyces glabratus; experiment: The compound was tested for antifungal activity against Torulopsis glabrata MY1059 using agar dilution assay; method in brief: as §1
[11] = system: Candida parapsilosis; experiment: The compound was tested for antifungal activity against Candida parapsilosis MY1010 using agar dilution assay; conditions: Lodderomyces parapsilosis; method in brief: as §4
[12] = system: Saccharomyces cerevisiae; experiment: The compound was evaluated for mean zone diameter (inhibition) against yeast at the concentration of 500 ug/mL; method in brief: as §3
[13] = system: Candida tropicalis; experiment: The compound was tested for antifungal activity against Candida tropicalis MY1012 using agar dilution assay; method in brief: as §1
[14] = system: Saccharomyces cerevisiae; experiment: The compound was tested for antifungal activity against Saccharomyces cerevisiae MY1027 using agar dilution assay; method in brief: as §1
[15] = system: Candida albicans; experiment: The compound was tested for antifungal activity against Candida albicans MY1058 using agar dilution assay; method in brief: as §4
[16] = system: Penicillium italicum; experiment: The compound was tested for antifungal activity against Penicillium italicum MF2819 using agar dilution assay; method in brief: as §1
[17] = system: Diutina rugosa; experiment: The compound was tested for antifungal activity against Candida rugosa MY1022 using agar dilution assay; method in brief: as §4
[18] = system: Kluyveromyces marxianus; experiment: The compound was tested for antifungal activity against Candida pseudotropicalis MY1040 using agar dilution assay; method in brief: as §4
[19] = system: Aspergillus fumigatus; experiment: The compound was tested for antifungal activity against Aspergillus fumigatus MF4839 using agar dilution assay; method in brief: as §4
[20] = system: Candida albicans; experiment: The compound was tested for antifungal activity against Candida albicans My1029 using agar dilution assay; method in brief: as §4
[21] = system: Saccharomyces cerevisiae; experiment: The compound was evaluated for mean zone diameter (inhibition) against yeast at the concentration of 125 ug/mL; method in brief: as §2
[22] = system: Candida albicans; experiment: The compound was tested for antifungal activity against Candida albicans MY1055 using agar dilution assay; method in brief: as §4
[23] = system: Aspergillus flavus; experiment: The compound was tested for antifungal activity against Aspergillus flavus MF0383 using agar dilution assay; method in brief: as §4
[24] = system: Candida parapsilosis; experiment: The compound was tested for antifungal activity against Candida parapsilosis MY1009 using agar dilution assay; conditions: Lodderomyces parapsilosis; method in brief: as §4
[25] = system: Meyerozyma guilliermondii; experiment: The compound was tested for antifungal activity against Candida guilliermondii MY1019 using agar dilution assay; method in brief: as §4
[26] = system: Nakaseomyces glabratus; experiment: The compound was evaluated for zone inhibition against Torulopsis glabrata MY1062 using disk diffusion assay
Method in brief: (§5)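 Filter-paper disks (6.2 mm) loaded with 25 μL of a 250 μg/mL methanol solution, dried at room temperature, laid on seeded agar and rewet with 25 μL 10% aqueous Me₂SO. Media were unbuffered, pH ca. 4.5–5.6: potato dextrose agar for filamentous fungi, sabouraud dextrose agar for yeasts, unless noted. Inhibition zone diameter read after overnight incubation, ±1 mm. Zone edges scored fuzzy, slightly hazy, hazy or very hazy.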

[27] = system: Penicillium; experiment: The compound was evaluated for zone inhibition against Penicillium sp (MF5016) using disk diffusion assay; 25 Fuzzy edges; method in brief: as §5
[28] = system: Cephalosporium; experiment: The compound was evaluated for zone inhibition against Cephalosporium sp (MF4641) using disk diffusion assay
Method in brief: (§6)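 Disk diffusion: 25 μL of 250 μg/mL drug in methanol on 6.2 mm paper disks, dried at room temperature, placed on seeded agar and rewet with 25 μL 10% aqueous Me₂SO. Zones were read after overnight incubation, ±1 mm. Media were unbuffered, pH ca. 4.5–5.6: potato dextrose agar for filamentous fungi, Sabouraud dextrose for yeasts, unless YNB (76 mM ammonium sulfate, sole nitrogen source) or YED is named. Zone edges were scored fuzzy, slightly hazy, hazy or very hazy.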

[29] = system: Saccharomyces cerevisiae; experiment: The compound was evaluated for mean zone diameter (inhibition) against yeast at the concentration of 62.5 ug/mL; method in brief: as §2
[30] = system: Ustilago maydis; experiment: The compound was evaluated for zone inhibition against Ustilago zeae (MF1996) using disk diffusion assay; 28 Fuzzy edges; method in brief: as §5
[31] = system: Cercospora beticola; experiment: The compound was evaluated for zone inhibition against Cercospora beticola (MF4608) using disk diffusion assay; 22 Fuzzy edges; method in brief: as §6
[32] = system: Kluyveromyces marxianus; experiment: The compound was evaluated for zone inhibition against Kluyveromyces fragilis MY1113 using disk diffusion assay; 13 Fuzzy edges; method in brief: as §5
[33] = system: Papiliotrema laurentii; experiment: The compound was evaluated for zone inhibition against Cryptococcus laurentii MY1074 using disk diffusion assay; 16 slightly hazy; method in brief: as §5
[34] = system: Fusarium oxysporum; experiment: The compound was evaluated for zone inhibition against Fusarium oxysporum (MF4014) using disk diffusion assay; method in brief: as §5
[35] = system: Penicillium; experiment: The compound was evaluated for zone inhibition against Penicillium sp (MF5020) using disk diffusion assay; 21 Fuzzy edges; method in brief: as §5
[36] = system: Rhizomucor miehei; experiment: The compound was evaluated for zone inhibition against Rhizomucor miehei (MF4784) using disk diffusion assay; method in brief: as §5
[37] = system: Trichoderma viride; experiment: The compound was evaluated for zone inhibition against Trichoderma lignorum (MF3560) using disk diffusion assay; 24 Fuzzy edges; method in brief: as §5
[38] = system: Papiliotrema laurentii; experiment: The compound was evaluated for zone inhibition against Cryptococcus laurentii MY1077 using disk diffusion assay; 22 Fuzzy edges; method in brief: as §5
[39] = system: Saccharomyces cerevisiae; experiment: The compound was evaluated for zone inhibition against Saccharomyces cerevisiae YED MY34 using disk diffusion assay; method in brief: as §5
[40] = system: Saccharomyces cerevisiae; experiment: The compound was evaluated for zone inhibition against Saccharomyces cerevisiae MY410 using disk diffusion assay; 9 Fuzzy edges; method in brief: as §5
[41] = system: Naganishia albida; experiment: The compound was evaluated for zone inhibition against Cryptococcus albidus MY1070 using disk diffusion assay; 23 Fuzzy edges; method in brief: as §6
[42] = system: Phoma; experiment: The compound was evaluated for zone inhibition against Phoma sp (MF4332) using disk diffusion assay; 23 Fuzzy edges; method in brief: as §5
[43] = system: Trichoderma; experiment: The compound was evaluated for zone inhibition against Trichoderma sp (MF4064) using disk diffusion assay; method in brief: as §5
[44] = system: Penicillium; experiment: The compound was evaluated for zone inhibition against Penicillium sp (MF5014) using disk diffusion assay; 22 Fuzzy edges; method in brief: as §5
[45] = system: Candida tropicalis; experiment: The compound was evaluated for zone inhibition against Candida tropicalis MY1012 using disk diffusion assay; 25 Fuzzy edges; method in brief: as §6

CC(=O)N1CCN(c2ccc(OCC3COC(Cn4ccnc4)(c4ccc(Cl)cc4Cl)O3)cc2)CC1 (stereo not drawn) [KETOCONAZOLE]
MIC [1]: 0.5 µg/mL (≈ 0.941 µM)
Inhibition zone [2]: 23.3 mm
Inhibition zone [3]: 27.2 mm
MIC [4]: 1 µg/mL (≈ 1.88 µM)
MIC [5]: 1 µg/mL (≈ 1.88 µM)
MIC [6]: 0.5 µg/mL (≈ 0.941 µM)
MIC [7]: 0.5 µg/mL (≈ 0.941 µM)
MIC [8]: 0.25 µg/mL (≈ 0.47 µM)
MIC [9]: 1 µg/mL (≈ 1.88 µM)
MIC [10]: 1 µg/mL (≈ 1.88 µM)
MIC [11]: 2 µg/mL (≈ 3.76 µM)
Inhibition zone [12]: 24.8 mm
MIC [13]: > 128 µg/mL
MIC [14]: 0.5 µg/mL (≈ 0.941 µM)
MIC [15]: 0.5 µg/mL (≈ 0.941 µM)
MIC [16]: 1 µg/mL (≈ 1.88 µM)
MIC [17]: 0.5 µg/mL (≈ 0.941 µM)
MIC [18]: 1 µg/mL (≈ 1.88 µM)
MIC [19]: 1 µg/mL (≈ 1.88 µM)
MIC [20]: 0.5 µg/mL (≈ 0.941 µM)
Inhibition zone [21]: 20.6 mm
MIC [22]: 0.5 µg/mL (≈ 0.941 µM)
MIC [23]: 1 µg/mL (≈ 1.88 µM)
MIC [24]: 4 µg/mL (≈ 7.53 µM)
MIC [25]: 0.5 µg/mL (≈ 0.941 µM)

CCCCCCCCCCCCn1ccnc1
Inhibition zone [26]: 11 mm
MIC [1]: 16 µg/mL (≈ 67.7 µM)
Inhibition zone [27]: 25 mm
Inhibition zone [28]: 13 mm
Inhibition zone [2]: 16.8 mm
MIC [4]: 32 µg/mL (≈ 135 µM)
MIC [5]: 32 µg/mL (≈ 135 µM)
MIC [6]: 4 µg/mL (≈ 16.9 µM)
MIC [7]: 16 µg/mL (≈ 67.7 µM)
MIC [8]: 4 µg/mL (≈ 16.9 µM)
Inhibition zone [29]: 14.4 mm
Inhibition zone [30]: 28 mm
Inhibition zone [31]: 22 mm
MIC [9]: 32 µg/mL (≈ 135 µM)
MIC [10]: 16 µg/mL (≈ 67.7 µM)
MIC [11]: 16 µg/mL (≈ 67.7 µM)
MIC [13]: 8 µg/mL (≈ 33.8 µM)
Inhibition zone [32]: 13 mm
Inhibition zone [33]: 16 mm
MIC [14]: 8 µg/mL (≈ 33.8 µM)
Inhibition zone [34]: 18 mm
Inhibition zone [35]: 21 mm
Inhibition zone [36]: 15 mm
Inhibition zone [37]: 24 mm
Inhibition zone [38]: 22 mm
Inhibition zone [39]: 15 mm
MIC [15]: 32 µg/mL (≈ 135 µM)
MIC [16]: 4 µg/mL (≈ 16.9 µM)
MIC [17]: 32 µg/mL (≈ 135 µM)
MIC [18]: 16 µg/mL (≈ 67.7 µM)
MIC [19]: 16 µg/mL (≈ 67.7 µM)
Inhibition zone [40]: 9 mm
MIC [20]: 32 µg/mL (≈ 135 µM)
Inhibition zone [41]: 23 mm
Inhibition zone [21]: 15.8 mm
MIC [22]: 32 µg/mL (≈ 135 µM)
MIC [23]: 16 µg/mL (≈ 67.7 µM)
Inhibition zone [42]: 23 mm
MIC [24]: 32 µg/mL (≈ 135 µM)
Inhibition zone [43]: 18 mm
Inhibition zone [44]: 22 mm
MIC [25]: 16 µg/mL (≈ 67.7 µM)
Inhibition zone [45]: 25 mm
